{
  "source": "ChEMBL document CHEMBL5724801",
  "about": "“EUbOPEN Chemogenomics Library - Multiplex” (2024)",
  "key": {"[1]": {"tested_on": "HEK-293T", "test": "Multiplex assay against HEK293T", "assay_type": "toxicity, cell-based", "conditions": "human", "in_short": "(§1)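 Live cells carried four stains from seeding: Hoechst33342, BioTracker Green Microtubule Cytoskeleton Dye, MitoTracker Red and Annexin V Alexa Fluor 680. They were imaged on a CQ1 microscope at 37°C and 5% CO2 after compound addition. Using CellPathfinder machine-learning gating, cells were split into Hoechst high-intensity objects or normal cells, normal cells into healthy, pyknosed or fragmented nuclei, and pyknosed cells into mitotic or apoptotic; tubulin, mitochondrial-mass and membrane-permeability phenotypes are per cents of healthy-nucleus cells.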"}, "[2]": {"tested_on": "U2OS", "test": "Multiplex assay against U2OS", "assay_type": "toxicity, cell-based", "conditions": "human", "in_short": "as §1"}, "[3]": {"conditions": "24 h, 10 µM, compound concentration 10 uM"}, "[4]": {"conditions": "48 h, 1 µM, compound concentration 1 uM"}, "[5]": {"conditions": "48 h, 10 µM, compound concentration 10 uM"}, "[6]": {"conditions": "12 h, 1 µM, compound concentration 1 uM"}, "[7]": {"conditions": "12 h, 10 µM, compound concentration 10 uM"}, "[8]": {"conditions": "24 h, 1 µM, compound concentration 1 uM"}},
  "note": "Several values for one entry are separate records, joined by “and”; a condition that tells them apart may be missing. Equal values may be shown once.",
  "data": [
    {"smiles": "COc1c(C)cc(NC(=O)c2nn(Cc3ccc(F)cc3)c3c2CN(C(=O)c2ccc[nH]2)C[C@]3(C)C(N)=O)cc1C", "values": [
      {"measurement": "Population Apoptotic (%)", "setting": "[1]; [3]", "value": "53% and 67%"},
      {"measurement": "Population Fragmented Nuclei (%)", "setting": "[1]; [3]", "value": "6% and 5%"},
      {"measurement": "Population Healthy Nuclei (%)", "setting": "[1]; [3]", "value": "73% and 74%"},
      {"measurement": "Population Hoechst High Intensity Objects (%)", "setting": "[1]; [3]", "value": "11% and 15%"},
      {"measurement": "Population Membrane Permeable-Phenotype (%)", "setting": "[1]; [3]", "value": 0, "unit": "%"},
      {"measurement": "Population Mitochondria Different-Phenotype (%)", "setting": "[1]; [3]", "value": "91% and 92%"},
      {"measurement": "Population Mitotic Cells (%)", "setting": "[1]; [3]", "value": "46% and 32%"},
      {"measurement": "Population Normal (%)", "setting": "[1]; [3]", "value": "88% and 84%"},
      {"measurement": "Population Pyknosed Nuclei (%)", "setting": "[1]; [3]", "value": 19, "unit": "%"},
      {"measurement": "Population Tubulin-Different-Phenotype (%)", "setting": "[1]; [3]", "value": "61% and 56%"},
      {"measurement": "Total Cell Count", "setting": "[1]; [3]", "value": "403 and 313"},
      {"measurement": "Population Apoptotic (%)", "setting": "[1]; [4]", "value": "21% and 39%"},
      {"measurement": "Population Fragmented Nuclei (%)", "setting": "[1]; [4]", "value": "11% and 12%"},
      {"measurement": "Population Healthy Nuclei (%)", "setting": "[1]; [4]", "value": 81, "unit": "%"},
      {"measurement": "Population Hoechst High Intensity Objects (%)", "setting": "[1]; [4]", "value": "2% and 3%"},
      {"measurement": "Population Membrane Permeable-Phenotype (%)", "setting": "[1]; [4]", "value": 1, "unit": "%"},
      {"measurement": "Population Mitochondria Different-Phenotype (%)", "setting": "[1]; [4]", "value": "25% and 28%"},
      {"measurement": "Population Mitotic Cells (%)", "setting": "[1]; [4]", "value": "78% and 60%"},
      {"measurement": "Population Normal (%)", "setting": "[1]; [4]", "value": "97% and 96%"},
      {"measurement": "Population Pyknosed Nuclei (%)", "setting": "[1]; [4]", "value": 6, "unit": "%"},
      {"measurement": "Population Tubulin-Different-Phenotype (%)", "setting": "[1]; [4]", "value": "18% and 9%"},
      {"measurement": "Total Cell Count", "setting": "[1]; [4]", "value": "920 and 652"},
      {"measurement": "Population Apoptotic (%)", "setting": "[1]; [5]", "value": "60% and 80%"},
      {"measurement": "Population Fragmented Nuclei (%)", "setting": "[1]; [5]", "value": "8% and 9%"},
      {"measurement": "Population Healthy Nuclei (%)", "setting": "[1]; [5]", "value": "76% and 81%"},
      {"measurement": "Population Hoechst High Intensity Objects (%)", "setting": "[1]; [5]", "value": "14% and 10%"},
      {"measurement": "Population Membrane Permeable-Phenotype (%)", "setting": "[1]; [5]", "value": 0, "unit": "%"},
      {"measurement": "Population Mitochondria Different-Phenotype (%)", "setting": "[1]; [5]", "value": "93% and 90%"},
      {"measurement": "Population Mitotic Cells (%)", "setting": "[1]; [5]", "value": "39% and 19%"},
      {"measurement": "Population Normal (%)", "setting": "[1]; [5]", "value": "85% and 89%"},
      {"measurement": "Population Pyknosed Nuclei (%)", "setting": "[1]; [5]", "value": "15% and 9%"},
      {"measurement": "Population Tubulin-Different-Phenotype (%)", "setting": "[1]; [5]", "value": "66% and 59%"},
      {"measurement": "Total Cell Count", "setting": "[1]; [5]", "value": "467 and 376"},
      {"measurement": "Population Apoptotic (%)", "setting": "[2]; [6]", "value": "65% and 83%"},
      {"measurement": "Population Fragmented Nuclei (%)", "setting": "[2]; [6]", "value": "22% and 21%"},
      {"measurement": "Population Healthy Nuclei (%)", "setting": "[2]; [6]", "value": "65% and 72%"},
      {"measurement": "Population Hoechst High Intensity Objects (%)", "setting": "[2]; [6]", "value": 2, "unit": "%"},
      {"measurement": "Population Membrane Permeable-Phenotype (%)", "setting": "[2]; [6]", "value": 8, "unit": "%"},
      {"measurement": "Population Mitochondria Different-Phenotype (%)", "setting": "[2]; [6]", "value": "3% and 12%"},
      {"measurement": "Population Mitotic Cells (%)", "setting": "[2]; [6]", "value": "34% and 16%"},
      {"measurement": "Population Normal (%)", "setting": "[2]; [6]", "value": 97, "unit": "%"},
      {"measurement": "Population Pyknosed Nuclei (%)", "setting": "[2]; [6]", "value": "12% and 6%"},
      {"measurement": "Population Tubulin-Different-Phenotype (%)", "setting": "[2]; [6]", "value": "5% and 9%"},
      {"measurement": "Total Cell Count", "setting": "[2]; [6]", "value": "247 and 102"},
      {"measurement": "Population Apoptotic (%)", "setting": "[2]; [7]", "value": "33% and 60%"},
      {"measurement": "Population Fragmented Nuclei (%)", "setting": "[2]; [7]", "value": "26% and 11%"},
      {"measurement": "Population Healthy Nuclei (%)", "setting": "[2]; [7]", "value": "43% and 66%"},
      {"measurement": "Population Hoechst High Intensity Objects (%)", "setting": "[2]; [7]", "value": "9% and 8%"},
      {"measurement": "Population Membrane Permeable-Phenotype (%)", "setting": "[2]; [7]", "value": "77% and 54%"},
      {"measurement": "Population Mitochondria Different-Phenotype (%)", "setting": "[2]; [7]", "value": "90% and 97%"},
      {"measurement": "Population Mitotic Cells (%)", "setting": "[2]; [7]", "value": "66% and 39%"},
      {"measurement": "Population Normal (%)", "setting": "[2]; [7]", "value": "90% and 91%"},
      {"measurement": "Population Pyknosed Nuclei (%)", "setting": "[2]; [7]", "value": "29% and 21%"},
      {"measurement": "Population Tubulin-Different-Phenotype (%)", "setting": "[2]; [7]", "value": "95% and 100%"},
      {"measurement": "Total Cell Count", "setting": "[2]; [7]", "value": "223 and 119"},
      {"measurement": "Population Apoptotic (%)", "setting": "[2]; [8]", "value": "67% and 61%"},
      {"measurement": "Population Fragmented Nuclei (%)", "setting": "[2]; [8]", "value": "16% and 17%"},
      {"measurement": "Population Healthy Nuclei (%)", "setting": "[2]; [8]", "value": "71% and 70%"},
      {"measurement": "Population Hoechst High Intensity Objects (%)", "setting": "[2]; [8]", "value": "5% and 0%"},
      {"measurement": "Population Membrane Permeable-Phenotype (%)", "setting": "[2]; [8]", "value": "8% and 7%"},
      {"measurement": "Population Mitochondria Different-Phenotype (%)", "setting": "[2]; [8]", "value": "6% and 2%"},
      {"measurement": "Population Mitotic Cells (%)", "setting": "[2]; [8]", "value": "32% and 38%"},
      {"measurement": "Population Normal (%)", "setting": "[2]; [8]", "value": "94% and 99%"},
      {"measurement": "Population Pyknosed Nuclei (%)", "setting": "[2]; [8]", "value": "12% and 11%"},
      {"measurement": "Population Tubulin-Different-Phenotype (%)", "setting": "[2]; [8]", "value": "7% and 6%"},
      {"measurement": "Total Cell Count", "setting": "[2]; [8]", "value": "265 and 111"},
      {"measurement": "Population Apoptotic (%)", "setting": "[2]; [3]", "value": "66% and 65%"},
      {"measurement": "Population Fragmented Nuclei (%)", "setting": "[2]; [3]", "value": "26% and 13%"},
      {"measurement": "Population Healthy Nuclei (%)", "setting": "[2]; [3]", "value": "41% and 53%"},
      {"measurement": "Population Hoechst High Intensity Objects (%)", "setting": "[2]; [3]", "value": "12% and 7%"},
      {"measurement": "Population Membrane Permeable-Phenotype (%)", "setting": "[2]; [3]", "value": "46% and 49%"},
      {"measurement": "Population Mitochondria Different-Phenotype (%)", "setting": "[2]; [3]", "value": "92% and 91%"},
      {"measurement": "Population Mitotic Cells (%)", "setting": "[2]; [3]", "value": "33% and 34%"},
      {"measurement": "Population Normal (%)", "setting": "[2]; [3]", "value": "87% and 92%"},
      {"measurement": "Population Pyknosed Nuclei (%)", "setting": "[2]; [3]", "value": "31% and 33%"},
      {"measurement": "Population Tubulin-Different-Phenotype (%)", "setting": "[2]; [3]", "value": "94% and 91%"},
      {"measurement": "Total Cell Count", "setting": "[2]; [3]", "value": "216 and 123"},
      {"measurement": "Population Apoptotic (%)", "setting": "[2]; [4]", "value": "79% and 84%"},
      {"measurement": "Population Fragmented Nuclei (%)", "setting": "[2]; [4]", "value": "18% and 15%"},
      {"measurement": "Population Healthy Nuclei (%)", "setting": "[2]; [4]", "value": "68% and 70%"},
      {"measurement": "Population Hoechst High Intensity Objects (%)", "setting": "[2]; [4]", "value": "2% and 5%"},
      {"measurement": "Population Membrane Permeable-Phenotype (%)", "setting": "[2]; [4]", "value": "4% and 9%"},
      {"measurement": "Population Mitochondria Different-Phenotype (%)", "setting": "[2]; [4]", "value": "3% and 4%"},
      {"measurement": "Population Mitotic Cells (%)", "setting": "[2]; [4]", "value": "20% and 15%"},
      {"measurement": "Population Normal (%)", "setting": "[2]; [4]", "value": "97% and 94%"},
      {"measurement": "Population Pyknosed Nuclei (%)", "setting": "[2]; [4]", "value": 13, "unit": "%"},
      {"measurement": "Population Tubulin-Different-Phenotype (%)", "setting": "[2]; [4]", "value": "2% and 5%"},
      {"measurement": "Total Cell Count", "setting": "[2]; [4]", "value": "365 and 152"},
      {"measurement": "Population Apoptotic (%)", "setting": "[2]; [5]", "value": "84% and 87%"},
      {"measurement": "Population Fragmented Nuclei (%)", "setting": "[2]; [5]", "value": "31% and 22%"},
      {"measurement": "Population Healthy Nuclei (%)", "setting": "[2]; [5]", "value": "24% and 47%"},
      {"measurement": "Population Hoechst High Intensity Objects (%)", "setting": "[2]; [5]", "value": "17% and 9%"},
      {"measurement": "Population Membrane Permeable-Phenotype (%)", "setting": "[2]; [5]", "value": "69% and 50%"},
      {"measurement": "Population Mitochondria Different-Phenotype (%)", "setting": "[2]; [5]", "value": "85% and 81%"},
      {"measurement": "Population Mitotic Cells (%)", "setting": "[2]; [5]", "value": "15% and 12%"},
      {"measurement": "Population Normal (%)", "setting": "[2]; [5]", "value": "82% and 90%"},
      {"measurement": "Population Pyknosed Nuclei (%)", "setting": "[2]; [5]", "value": "44% and 29%"},
      {"measurement": "Population Tubulin-Different-Phenotype (%)", "setting": "[2]; [5]", "value": "90% and 80%"},
      {"measurement": "Total Cell Count", "setting": "[2]; [5]", "value": "212 and 150"}
    ]}
  ]
}
